T cruzi repl – inhibitors of intracellular T. cruzi growth, primary screen, luminescence, NIH3T3 host cells; T. cruzi beta-gal in NIH3T3, 90 h; inhibition, % (no concentration beside the values); 1.4% of 300,000 active; AID 1885, 2009;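 active = mean inhibition across valid replicates above about 55%, limit read from the data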;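 note: signal also drops with host cell toxicity which is not excluded here; 0% = plate median of DMSO wells and 100% = zero luminescence signal; higher percent means less beta-gal luminescence so fewer parasites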
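Test system: β-gal T. cruzi (Tulahuen C4) inside NIH/3T3 cells / Quantity: 5,000 cells/well / Measured by: luminescence from GalScreen with 0.05% NP40, read after 60 min / Medium: DMEM plus 2% FBS / Measure: parasite load inhibition, % / Reagent: Tulahuen C4 trypomastigotes, 5000/well / Schedule: co-culture of at least 90 h after 3 h attachment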
CHOP inh – inhibitors of CHOP promoter induction, primary screen, cell-based, unfolded protein response, luciferase reporter; CHO-K1 CHOP-promoter luciferase, tunicamycin-induced, 15-18 h; inhibition, % at 10 µM; 3.8% of 220,000 active;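 active = compounds that reduced the stress-induced luciferase reporter signal by more than about 70% of percent inhibition, limit read from the data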;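 note: 0% = tunicamycin plus vehicle and 100% = wells without tunicamycin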
NR3A LBD binder – binders of NR3A ligand-binding domain, primary screen, biophysical, differential scanning fluorimetry, uHTS; NR3A LBD differential scanning fluorimetry, Tm shift; 0% = protein alone, 100% = glycine-bound protein; Tm shift relative to glycine control, % at 25 µM; 2.5% of 340,000 active;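 active = melting temperature shift of at least 10% of the positive control shift, at one fixed dose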
PREPL inh – PREPL enzyme inhibitors, primary screen, biochemical, fluorescence polarization | recombinant PREPL, fluorescence polarization activity-based probe | 0.68% of 320,000 active | Prolyl endopeptidase-like (Homo sapiens), Q4J6C6 | inhibition, % at 5.96 µM; in the data active = inhibition above about 43%;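 note: 0% = enzyme with DMSO and 100% = wells lacking enzyme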
Target sequence (Q4J6C6 whole entry, looked up): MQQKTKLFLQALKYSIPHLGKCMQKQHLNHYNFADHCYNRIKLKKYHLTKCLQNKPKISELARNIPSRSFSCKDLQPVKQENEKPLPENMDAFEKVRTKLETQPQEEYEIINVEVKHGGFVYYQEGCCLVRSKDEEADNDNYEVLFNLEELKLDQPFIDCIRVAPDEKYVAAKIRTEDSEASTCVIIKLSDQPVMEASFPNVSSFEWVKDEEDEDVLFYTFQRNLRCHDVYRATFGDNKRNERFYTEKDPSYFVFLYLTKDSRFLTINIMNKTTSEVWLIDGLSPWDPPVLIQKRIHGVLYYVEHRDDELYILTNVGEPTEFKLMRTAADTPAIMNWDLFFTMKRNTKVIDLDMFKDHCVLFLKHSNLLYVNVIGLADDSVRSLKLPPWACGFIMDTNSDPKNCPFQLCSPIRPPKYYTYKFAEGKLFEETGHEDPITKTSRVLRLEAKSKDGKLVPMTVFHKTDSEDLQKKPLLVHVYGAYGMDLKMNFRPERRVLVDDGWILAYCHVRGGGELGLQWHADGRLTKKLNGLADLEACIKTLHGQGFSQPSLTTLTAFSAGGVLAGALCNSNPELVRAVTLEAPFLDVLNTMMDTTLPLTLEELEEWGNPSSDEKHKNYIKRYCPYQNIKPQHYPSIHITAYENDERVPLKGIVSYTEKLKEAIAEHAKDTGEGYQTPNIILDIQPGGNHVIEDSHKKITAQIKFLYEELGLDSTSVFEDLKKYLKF
Beta cell apopt – inhibitors of cytokine-induced beta cell apoptosis, primary screen, luminescence; INS-1E cytokine-induced death, ATP luminescence, 48 h; percent of positive-control rescue, neutral wells zero; protection from apoptosis, % (concentration not given with the values); 0.8% of 300,000 active;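 active = Every replicate reaches about 75%, or at least half do and their mean reaches it too, limit read from the data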;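 note: 0% = cytokine-treated negative control wells and 100% = positive control rescue; higher means more ATP so stronger rescue from cytokine killing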
CSC inhib – cancer stem cell viability inhibitors, primary screen, luminescence. cancer stem cell-like cells viability. 1.1% of 300,000 active. inhibition, % at 7.5 µM. AID 2717, 2010; in the data active = inhibition above about 75%; tested in HMLE shEcad cells
The depositor's hits bear a star; . = not tested or not shown. Compounds with a hit are over-represented: about 6.7% of the library has one in this group of screens.

SMILES	T cruzi repl	CHOP inh	NR3A LBD binder	PREPL inh	Beta cell apopt	CSC inhib
CC(=O)Nc1sc2c(c1C#N)CCC(C)C2 (centres undefined)	-1	46	2	-4	4	-10
CC(=O)O[C@H]1C(=O)[C@@]2(C)C([C@H](OC(=O)c3ccccc3)[C@]3(O)C[C@H](OC(=O)[C@H](O)[C@@H](NC(=O)c4ccccc4)c4ccccc4)C(C)=C1C3(C)C)[C@]1(OC(C)=O)CO[C@@H]1C[C@H]2O (some centres undefined)	61*	.	-2	-3	23	49
Cc1ccc2c(C(=O)CCl)c(C)[nH]c2c1	56*	-220	0	1	-44	22
O=C(NC(=S)NCCc1ccccn1)c1ccccc1	-26	-58	1	18	-4	.
Cc1cc(C)n(-c2ccc(C(=O)Nc3nc4ccccc4s3)cc2)n1	17	90*	15*	-7	4	-3
CCOC(=O)c1c(NC(=O)COC(=O)C2CC2C)sc(C)c1C (centres undefined)	-6	70*	1	3	2	3
COc1ccccc1NC(=S)N(Cc1ccc(C)cc1)Cc1ccccn1	55*	-8	0	3	1	3
COC(=O)CC(NC(=S)NC(=O)c1ccccc1)c1ccc(Br)cc1 (centres undefined)	18	.	0	-48	3	8
CC(C)OC(=O)c1c(NC(=O)Cn2cnc([N+](=O)[O-])n2)sc2c1CCCC2	105*	93*	-7	19	-9	5
Cc1cccc(C)c1OCC(=O)N(Cc1ccc(Cl)cc1)C1CCS(=O)(=O)C1 (centres undefined)	25	.	-3	7	-2	1
O=C1OC(c2ccc(F)cc2)=C/C1=C\c1ccc(O)cc1	-8	.	17*	-7	-1	-16
COc1ccc(CCNC(=O)COC(=O)c2ccccn2)cc1	.	.	-12	2	-8	-16
CN(C)c1ccc(P(=O)(Nc2ccccc2)N2CCOCC2)c(NC(=O)c2cccs2)c1 (centres undefined)	25	-4	-2	29	.	-20
COc1ccc(NC(=O)Cn2nnc(C(=O)NCc3ccc(C)cc3)c2N)cc1OC	8	.	3	11	-4	-12
COc1cccc(-c2nc(N3CCN(C)CC3)c3ccccc3n2)c1O	55*	-23	-1	13	21	14
CC(=O)Nc1ccc(NC(=O)c2ccc(-c3ccc([N+](=O)[O-])cc3)o2)cc1	-2	.	12*	10	-1	17
Cc1ccc(C)c(N(CC(=O)NC(C)C)C(=O)CCC(=O)Nc2ccccn2)c1	-7	.	0	4	-4	-10
CCCCCc1c(C)nc(N2CCc3ccccc32)[nH]c1=O	-23	73*	2	.	.	.
Cn1c(SCC(=O)Nc2cccc(F)c2)nc2c([nH]c3ccccc32)c1=O	-36	54	29*	8	10	7
CCOc1ccc(NC(=S)NC(=O)/C=C/c2ccc(OC)c(OC)c2)c([N+](=O)[O-])c1	7	81*	-2	14	19	-9
CN(CCCNC(=O)CCCOc1cc(=O)n(C)c2ccccc12)Cc1ccccc1	71*	-9	-1	-10	-5	-2
O=C(c1ccc(C23CC4CC(CC(C4)C2)C3)o1)N1CCOCC1	10	77*	-3	0	-4	8
COc1ccc(N2CCN(C(CNC(=O)C(=O)NCCC3=CCCCC3)c3ccco3)CC2)cc1 (centres undefined)	16	87*	4	5	19	-5
COC(=O)c1cccc(NC(=S)Nc2ccc(Cl)c(Cl)c2)c1	6	12	23*	4	3	33
CCOC(=O)C1ON2CCCCC2C1(O)C(F)(F)F (centres undefined)	3	4	0	13	.	9
SMILES	T cruzi repl	CHOP inh	NR3A LBD binder	PREPL inh	Beta cell apopt	CSC inhib
COc1ccc(Nc2ccc(OC)cc2)cc1	20	-16	-16	10	68	-8
Cc1cccc(CN2C(=O)c3ccccc3S(=O)(=O)c3ccc(C(=O)NCCCN4CCCC4)cc32)c1	31	.	-1	7	.	.
Cc1cc(=O)nc2c3ccccc3n(C(C)C(=O)NCCN3CCOCC3)n12 (centres undefined)	11	.	1	0	-3	-7
Cc1ccc(NC(=S)/N=C(\N)Nc2nc(C)c3cc(C)ccc3n2)c(C)c1	0	42	-3	0	-5	11
O=C(c1ccc2c(c1)OCO2)C1CCCN(Cc2cccn2-c2cccnc2)C1 (centres undefined)	58*	25	-1	-26	-4	-16
Cc1cc(Cl)cc(C)c1OCCOCCNCc1ccccc1	40	.	0	-11	.	.
COc1ccc(C(=O)Nc2cc(C)c3c(=O)oc4ccccc4c3n2)cc1	-2	88*	0	-2	8	-20
CCOC(=O)C1CCN(C(=O)c2c(C)oc3c2C(=O)c2ccccc2C3=O)CC1	48	-32	-1	4	102*	60
COc1ccccc1NS(=O)(=O)c1ccc(C(=O)N2CCN(c3ccccn3)CC2)cc1	.	.	-2	10	11	-4
COC(=O)c1ccccc1S(=O)(=O)NNC(=O)c1nn(C)c(=O)c2ccccc12	.	.	0	6	1	-13
COCCNC(=O)Cn1cnc2sc(C)c(S(=O)(=O)N3CCC(C)CC3)c2c1=O	-4	6	-4	1	2	.
CC(/C=C1\SC(=S)N(c2ccc(C(=O)O)cc2)C1=O)=C\c1ccccc1	8	68	4	-7	4	76*
O=C(CSc1nccn1Cc1ccccc1)NC1CCCC1	-8	.	-1	1	7	-9
NC(=O)CC(NC(=O)c1ccc(Br)cc1)c1ccc(N2CCCCCC2)c([N+](=O)[O-])c1 (centres undefined)	10	.	-10	15	2	123*
COc1ccc(NCC(=O)Nc2cccc(C(F)(F)F)c2)cc1S(=O)(=O)N1CCOCC1	.	.	0	19	0	4
CN(CC(=O)Nc1ccc(N2CCOCC2)cc1)C(=O)CCNC(=O)c1ccc(Br)cc1	-8	.	1	6	.	-7
NC(=O)c1c(NC(=O)Cn2cnc([N+](=O)[O-])n2)sc2c1CCCC2	51	11	0	5	-5	.
Cc1cc(O)c2c(c1)CC1C3CCC4CC(=O)CCC4(C)C3CC(=O)C21C (centres undefined)	.	.	1	.	.	.
O=C(Nc1nc(-c2ccccn2)cs1)c1ccc(S(=O)(=O)N2CCCCC2)cc1	54	.	.	-13	83*	99*
Cc1ccc(NC(=O)C2CCN(S(=O)(=O)c3c(C)n[nH]c3C)CC2)nc1	-4	-7	-2	-6	3	-6

Bioassay records deposited in PubChem BioAssay by several laboratories.
